KCC2 mod = KCC2 (human) Cl- transport modulation; KCC2 cells, thallium flux FluoZin-2 fluorescence; B-score of Tl+ flux slope (higher = more flux/activation; lower = inhibition) at 10 µM; 2.2% of 190,000 active;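 active = thallium flux slope and its plate-corrected score both differing from the plate sample mean at a set confidence after two filtering rounds, in either direction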;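 also: slope of fluorescence scaled to starting intensity during 10 to 20 s after thallium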
hERG protect = compounds protecting human hERG from proarrhythmic drug block; CHO-hERG, FluxOR thallium flux, dofetilide IC70 present; activation (rescue from dofetilide block), less the hit threshold, % at 10 µM; 0.51% of 310,000 active;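 active = activation above the mean of controls blocked by dofetilide plus 5 SD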;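 also: thallium influx through hERG after potassium depolarization seen as dye fluorescence rise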
KCNQ1 inh = human KCNQ1 channel inhibition. CHO-K1 KCNQ1, FluxOR thallium flux fluorescence; hits give high values. 1.3% of 310,000 active. B-score at 10 µM;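 active = compounds whose thallium flux B-score, printed positive for inhibition, exceeds three library SD while starting fluorescence stays within three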;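 also: channel opened by potassium depolarization with thallium stimulus after 20 min compound exposure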
KCNK3 block = human KCNK3 channel inhibition, primary screen | 0.84% of 340,000 active | CHO-KCNK3 thallium flux, FluxOR fluorescence; hits give low values | B-score at 10 µM | O14649;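 active = B-score under library mean minus 4 SD, starting fluorescence ratio at most library mean plus 5 SD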;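 also: more negative B-score means stronger inhibition of thallium flux through KCNK3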
KCNK9 block = inhibitors of human KCNK9 two-pore domain potassium channel. HEK293 KCNK9, FluxOR thallium flux fluorescence; hits give low values. B-score at 10 µM. Q9NPC2. AID 488922. 1.2% of 310,000 active;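 active = ratio B-score over 3 SD below the library mean, with starting fluorescence within 5 SD of its mean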;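 also: negative B-score means less thallium flux so channel inhibition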
Target sequence (Q9NPC2 whole entry, looked up, the tested form may be a part): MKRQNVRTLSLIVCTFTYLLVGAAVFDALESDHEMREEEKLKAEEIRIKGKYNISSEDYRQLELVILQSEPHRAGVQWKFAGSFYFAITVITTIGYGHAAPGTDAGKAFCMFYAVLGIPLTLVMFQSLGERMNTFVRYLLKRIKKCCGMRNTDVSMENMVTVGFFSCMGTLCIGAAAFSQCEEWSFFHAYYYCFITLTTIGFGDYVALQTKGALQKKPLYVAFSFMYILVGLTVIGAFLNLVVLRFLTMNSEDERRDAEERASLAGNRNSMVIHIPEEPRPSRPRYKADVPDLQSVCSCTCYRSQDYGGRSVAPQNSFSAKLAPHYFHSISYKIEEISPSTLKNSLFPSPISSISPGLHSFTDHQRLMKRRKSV
KCNQ1 act = potentiates or activates the human KCNQ1 potassium channel; CHO-K1 KCNQ1, thallium flux FluxOR fluorescence; hits give high values; B-score at 10 µM; 0.35% of 310,000 active;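 active = fluorescence ratio B-score, a plate-corrected score, at least three library SD, with initial intensity B-score within 5 SD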
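assay system = KCNQ1-transfected CHO-K1 cells | medium = assay buffer with matched DMSO | probe or stimulus = depolarizing K+/Tl+ stimulus, K2SO4 and Tl2SO4 each 12.5 mM in 5x stock | dosing = single dose | incubation = dye 90 min, compound 20 min, room temperature | detection = kinetic FluxOR fluorescence, 10 s baseline plus 110 s post-stimulus | evaluation = ratio B score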
KCNK9 inh conf = human KCNK9 inhibitor confirmation | inhibition, % at 10 µM | 43% of 4,900 active | shares compounds with KCNK9 block | HEK293 KCNK9 cells, FluxOR thallium flux fluorescence;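 active = thallium signal inhibited by more than 5 SD of the compound-free buffer control wells, on both duplicate plates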;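 also: 0% = assay buffer control wells without compound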
Kir21 sel = tests whether KCNK9 modulators also affect mouse Kir2.1 | 4% of 4,900 active | Kir2.1 cells, FluxOR thallium flux fluorescence | inhibition, % at 10 µM | shares compounds with KCNK9 block;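 active = thallium signal drop more than 5 SD beyond the mean of the no-compound control wells, seen in both duplicate plates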;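 also: signal is fluorescence rise after thallium addition divided by baseline fluorescence; plate controls were assay buffer only for no effect and full block by chlorpromazine control for full effect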
HEK293 Tl ctr = second check of KCNK9 modulator effects in non-induced HEK293 cells. shares compounds with KCNK9 block. FluxOR thallium flux. inhibition, % at 10 µM. 40% of 4,900 active;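 active = thallium signal drop beyond 5 SD of the untreated control mean, on both duplicate plates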;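 also: plate controls were buffer only IC0 wells for no effect and SID17386958 at its maximal inhibitory level for full effect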
Active calls of the source: *; i = inactive; . = not tested or not shown. An excerpt weighted towards active compounds, which were near 4.1% of everything screened.

SMILES	KCC2 mod	hERG protect	KCNQ1 inh	KCNK3 block	KCNK9 block	KCNQ1 act	KCNK9 inh conf	Kir21 sel	HEK293 Tl ctr
CCOc1ccc(CCNC(=O)CSCc2ccc(C)cc2)cc1OCC	0.729	-4.5	i	i	i	i	i	i	i
Clc1ccc(C[n+]2cc(-c3ccccc3)n3c2CCCCC3)c(Cl)c1	-0.926	-21.5	i	i	i	i	.	.	.
COc1ccc(N2CCN(CC(=O)NCc3ccc(Cl)cc3)CC2)cc1	.	-9.4	i	i	i	i	.	.	.
Cc1cc(C)n(-c2nc(NCCC(C)C)c3c4c(sc3n2)COC(C)(C)C4)n1	-1.85	-13.1	i	i	-12.2*	i	58.5%*	i	32.5%*
COc1ccc(OC)c(N(C(=O)c2ccco2)C(C(=O)NC2CCCC2)c2cc(OC)c(OC)c(OC)c2)c1 (stereo not drawn)	.	-4.1	i	i	i	i	.	.	.
CNS(=O)(=O)c1cccc(C(=O)OCC(=O)c2ccc3[nH]c(=O)[nH]c3c2)c1	.	.	.	i	.	.	.	.	.
O=C(Nc1ccc(C(=O)N2CCCC2)cc1)C1CC1	.	.	.	i	.	.	.	.	.
C/C(=N\NC(=O)C1(C)NC(C)(C)Cc2ccccc21)c1ccccc1 (stereo not drawn)	-1.49	-14.1	i	i	i	i	.	.	.
CCOC(=O)C1CCN(Cc2cc(=O)oc3cc(C)c(Cl)cc23)CC1	.	-3.1	i	i	i	i	i	i	i
CCc1noc(C)c1C(=O)N1CCN(S(=O)(=O)c2ccc(C(C)C)cc2)CC1	.	-9.7	i	i	i	i	.	.	.
COn1c(=S)[nH]c2ccccc2c1=O	.	.	.	i	.	.	.	.	.
CC(C)Sc1nnc([C@H](C)NC(=O)OC(C)(C)C)o1	-0.343	-8.0	i	i	i	i	.	.	.
CC(=O)c1ccc2c(c1)N(C)c1ccccc1S2	-0.623	-6.5	i	i	i	i	i	i	i
Cc1cc(C(=O)COC(=O)c2ccco2)c(C)n1Cc1ccco1	-2.42	-10.8	i	i	i	i	.	.	.
CCS(=O)(=O)N1CCN(c2ncnc3sc(C)c(C)c23)CC1	-1.22	-1.8	i	i	i	i	.	.	.
CCOC(=O)COc1c(OC)cc(Cl)cc1C1Nc2ccccc2C(=O)N1c1ccc(F)cc1 (stereo not drawn)	0.0413	-0.2	i	i	-12.4*	i	63.5%*	i	41.0%*
S=c1[nH]c(-c2ccccc2)cn1/N=C/c1ccncc1	1.84	-12.4	i	i	i	i	.	.	.
CCOC(=O)C(C(C)=O)c1c(Br)c(O)c(O)c2c(C(=O)c3ccc(C)cc3)coc12 (stereo not drawn)	-2.31	-8.5	9*	i	-14.9*	i	70.5%*	i	46.5%*
O=C1CCC(/C=C/c2ccccc2)=NN1Cc1ccc(F)cc1	.	-10.4	i	i	i	i	i	i	i
C/[N+]([O-])=C\C1C(=O)CCCC1=O	-0.71	-9.0	i	i	i	i	.	.	.
Cc1ccc(-n2nc3c(=O)n(C(C)C(=O)NCCc4cccs4)nc(C)c3c2C)cc1 (stereo not drawn)	.	-12.9	i	i	i	i	.	.	.
Cc1noc(N)c1C(=O)Nc1ccccc1F	-0.00136	-6.5	i	i	-9.47*	i	i	i	i
Cc1ccc(SCc2c(C#N)c3ccccc3n2C)cc1	-1.37	-4.4	i	-9.85*	-11.5*	i	57.0%*	i	46.0%*
Cc1ccc(-c2cc(C(F)F)nc(N3CCC(C)CC3)n2)cc1	0.00838	-13.4	i	i	i	i	.	.	.
CS(=O)(=O)c1ccc(Cl)c(NC(=O)COC(=O)c2ccc(-n3cnnn3)cc2)c1	.	-3.4	i	i	i	i	.	.	.
SMILES	KCC2 mod	hERG protect	KCNQ1 inh	KCNK3 block	KCNK9 block	KCNQ1 act	KCNK9 inh conf	Kir21 sel	HEK293 Tl ctr
CCOC(=O)c1sc(NC(=O)Nc2ccccc2Cl)cc1C	-0.163	-11.2	i	i	i	i	.	.	.
CCOC(=O)C1=NN(C(=O)COc2ccccc2)C(O)(c2ccc(Br)cc2)C1 (stereo not drawn)	.	0.8	i	i	-11.4*	i	i	i	i
O=[N+]([O-])c1c(Nc2ccccc2O)ccc2nonc12	0.838	-1.1	i	i	i	i	.	.	.
CCCn1nc(C(=O)OCC(=O)Nc2ccc(C(N)=O)cc2)c2ccccc2c1=O	.	.	.	i	.	.	.	.	.
O=C1c2ccccc2S(=O)(=O)N1CCOc1ccccc1	0.0313	-9.6	i	i	i	i	.	.	.
O=C(NCCC1=CCCCC1)NC12CC3CC(CC(C3)C1)C2	-0.0259	-22.1	6*	i	i	i	i	i	i
CCOC(=O)c1oc2ccccc2c1NC(=O)c1cc(OC)cc(OC)c1	.	-13.8	i	i	i	i	.	.	.
CCN1CCCC1CNC(=O)c1cc2c(C)nc3ccccc3c2o1 (stereo not drawn)	0.827	-10.4	i	i	i	i	.	.	.
CCOC(=O)C1=C(C)N=C2SC(C)C(=O)N2C1c1ccc(OC(C)=O)c(OC)c1 (stereo not drawn)	0.0871	-7.2	i	i	-14.5*	i	63.0%*	i	33.5%*
O=C(CCSc1ccc(Cl)c(Cl)c1)NC12CC3CC(CC(C3)C1)C2	-0.388	-7.3	i	i	i	i	i	i	i
Cc1cc(S(=O)(=O)Nc2ccc(C(=O)NCCCn3ccnc3)cc2)ccc1F	.	-9.7	i	i	i	i	.	.	.
O=c1[nH]c(C2CCCCC2)nc2ccccc12	0.466	-3.0	i	i	i	i	.	.	.
Cc1cccn2cc(-c3ccc(F)cc3)cc12	.	-2.3	i	i	i	i	.	.	.
CC(C)c1ccc(N2C(=O)CC(NNC(=O)c3ccccc3Cl)C2=O)cc1 (stereo not drawn)	0.0446	-9.1	i	i	i	i	.	.	.
Cc1ccc(S(=O)(=O)Nc2ccccc2C=Nc2cccc(C)c2C)cc1	-0.077	-4.9	i	i	i	i	.	.	.
COc1cccc(NC(=O)Nc2cc(C(=O)NC(C)C)ccc2N2CC3CC(C2)c2cccc(=O)n2C3)c1 (stereo not drawn)	.	-5.4	i	i	i	i	.	.	.

Source: PubChem
